# Test results from ChEMBL document CHEMBL1153864, “Phase transfer catalyzed synthesis of bis-quinolines: antileishmanial activity in experimental visceral leishmaniasis and in vitro antibacterial evaluation” (Eur J Med Chem, 2009).
# Calls of active or inactive are those of the source. The calls are words filed in the database; no cut-off is given here.
# How the values were obtained:
# [1] = system: Leishmania donovani; experiment: Antileishmanial activity against Leishmania donovani MHOM/IN/1983/AG83 promastigotes infected BALB/c mouse assessed as reduction in liver parasite burden at 12.5 mg/kg, ip administered two times per week for 4 weeks relative to control; format: functional; set-up: scale not given: the % may be the effect or the level left; settings: route intraperitoneal
# Method in brief: (§1)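 BALB/c mice (4-6 weeks) were infected iv with 2 × 10^7 freshly transformed promastigotes. One month later, groups were dosed ip in 0.2% Tween 80 in PBS (0.02 M), twice weekly for one month (8 doses); controls got vehicle only. Mice were killed one month post-treatment and spleen and liver were weighed. Parasite load came from Giemsa impression smears as organ weight (mg) × amastigotes per cell nucleus × 2 × 10^5. Values are mean ± S.E. of 5 mice; unpaired t-test.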
# [2] = system: Leishmania donovani; experiment: Antileishmanial activity against Leishmania donovani MHOM/IN/1983/AG83 promastigotes infected BALB/c mouse assessed as spleen weight at 5.5 mg/kg, ip administered two times per week for 4 weeks; format: functional; settings: route intraperitoneal; method in brief: as §1
# [3] = system: Mus musculus; experiment: Toxicity in BALB/c mouse assessed as effect on serum glutamate pyruvate transaminase levels at 12.5 mg/kg, ip administered two times per week for 4 weeks; format: organism-based; set-up: dose 12.5 mg/kg, route intraperitoneal; settings: in vivo, 672 h
# Method in brief: (§2)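 Normal BALB/c mice were dosed ip twice per week for 4 weeks. Blood was collected one month after treatment, and serum SGPT and SGOT (IU/l) and blood urea (mg/dl) were measured with commercial kits and compared with untreated normal mice.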
# [4] = system: Mus musculus; experiment: Toxicity in BALB/c mouse assessed as effect on serum glutamate oxaloacetate transaminase levels at 5.5 mg/kg, ip administered two times per week for 4 weeks; format: organism-based; set-up: dose 5.5 mg/kg, route intraperitoneal; settings: in vivo, 672 h; method in brief: as §2
# [5] = system: Mus musculus; experiment: Toxicity in BALB/c mouse assessed as effect on blood urea levels at 5.5 mg/kg, ip administered two times per week for 4 weeks; format: organism-based; set-up: dose 5.5 mg/kg, route intraperitoneal; settings: in vivo, 672 h; method in brief: as §2
# [6] = system: Staphylococcus aureus; experiment: Antibacterial activity against Staphylococcus aureus ML6 at 5 ug/ml after 24 hrs by agar dilution method; format: functional, organism-based
# Method in brief: (§3)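 Agar dilution MIC. Compound dissolved in sterile 0.2% DMSO, diluted in distilled water and mixed into molten nutrient agar (pH 7.2–7.4) at 5, 10, 25, 50; plate with 0.2% DMSO as control. Gram-positives grown 18 h in nutrient broth, Gram-negatives in peptone water. Stationary-phase suspension set to 0.5 McFarland, diluted 1:100, spot-inoculated at about 10^5 CFU per loopful. Plates held 24 h at 37 °C (up to 72 h if needed). MIC is the lowest level with no growth.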
# [7] = system: Staphylococcus aureus; experiment: Antibacterial activity against Staphylococcus aureus ML145 at 5 ug/ml after 24 hrs by agar dilution method; format: functional; settings: ML145, 24 h; method in brief: as §3
# [8] = system: Salmonella typhimurium; experiment: Antibacterial activity against Salmonella Typhimurium NCTC 74 at 50 ug/ml after 24 hrs by agar dilution method; format: functional, Salmonella enterica subsp. enterica serovar Typhimurium; settings: Salmonella enterica, NCTC 74, 24 h; method in brief: as §3
# [9] = system: Salmonella typhimurium; experiment: Antibacterial activity against Salmonella Typhimurium NCTC 74 after 24 hrs by agar dilution method; format: functional, Salmonella enterica subsp. enterica serovar Typhimurium; settings: Salmonella enterica, NCTC 74, 24 h; method in brief: as §3
# [10] = system: Escherichia coli; experiment: Antibacterial activity against Escherichia coli K-12 Row at 50 ug/ml after 24 hrs by agar dilution method; format: functional; method in brief: as §3
# [11] = system: Escherichia coli; experiment: Antibacterial activity against Escherichia coli ATCC 25938 at 25 ug/ml after 24 hrs by agar dilution method; format: functional, organism-based; method in brief: as §3
# [12] = system: Escherichia coli; experiment: Antibacterial activity against Escherichia coli ATCC 25938 after 24 hrs by agar dilution method; format: functional; settings: ATCC 25938, 24 h; method in brief: as §3
# [13] = system: Vibrio cholerae; experiment: Antibacterial activity against Vibrio cholerae 569B at 5 ug/ml after 24 hrs by agar dilution method; format: functional, organism-based
# [14] = system: Vibrio cholerae; experiment: Antibacterial activity against Vibrio cholerae 569B at 25 ug/ml after 24 hrs by agar dilution method; format: functional
# [15] = system: Vibrio cholerae; experiment: Antibacterial activity against Vibrio cholerae 582 after 24 hrs by agar dilution method; format: functional; settings: Vibrio cholerae, 582, 24 h
# [16] = system: Proteus mirabilis; experiment: Antibacterial activity against Proteus mirabilis 7 at 5 ug/ml after 24 hrs by agar dilution method; format: functional, organism-based; method in brief: as §3
# [17] = system: Proteus mirabilis; experiment: Antibacterial activity against Proteus mirabilis 7 at 25 ug/ml after 24 hrs by agar dilution method; format: functional, organism-based; method in brief: as §3
# [18] = system: Proteus mirabilis; experiment: Antibacterial activity against Proteus mirabilis 7 after 24 hrs by agar dilution method; format: functional; settings: Proteus mirabilis, 7, 24 h; method in brief: as §3
# [19] = system: Bacillus licheniformis; experiment: Antibacterial activity against […] Bacillus licheniformis NCTC 10341 at 25 ug/ml after 24 hrs by agar dilution method; format: functional, organism-based; method in brief: as §3
# [20] = system: Proteus mirabilis; experiment: Antibacterial activity against Proteus mirabilis 175 at 5 ug/ml after 24 hrs by agar dilution method; format: functional, organism-based; method in brief: as §3
# [21] = system: Proteus mirabilis; experiment: Antibacterial activity against Proteus mirabilis 175 after 24 hrs by agar dilution method; format: functional; settings: Proteus mirabilis, 175, 24 h; method in brief: as §3
# [22] = system: Pseudomonas aeruginosa; experiment: Antibacterial activity against Pseudomonas aeruginosa ATCC 27853 at 5 ug/ml after 24 hrs by agar dilution method; format: functional, organism-based; method in brief: as §3
# [23] = system: Pseudomonas aeruginosa; experiment: Antibacterial activity against Pseudomonas aeruginosa ATCC 27853 at 50 ug/ml after 24 hrs by agar dilution method; format: functional; settings: ATCC 27853, 24 h; method in brief: as §3
# [24] = system: Pseudomonas aeruginosa; experiment: Antibacterial activity against Pseudomonas aeruginosa ATCC 27853 after 24 hrs by agar dilution method; format: functional; settings: ATCC 27853, 24 h; method in brief: as §3
# [25] = system: Shigella dysenteriae; experiment: Antibacterial activity against Shigella dysenteriae 7 NCTC 519/66 after 24 hrs by agar dilution method; format: functional; settings: 7 NCTC 519/66, 24 h
# [26] = system: Leishmania donovani; experiment: Antileishmanial activity against Leishmania donovani MHOM/IN/1983/AG83 promastigotes assessed as induction of kinetoplast enlargement at 2 ug/ml after 2 hrs by transmission electron microscopy; format: functional, organism-based
# Method in brief: (§4)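 Log-phase promastigotes, grown at 22 °C in M199 with 10% FBS, were exposed for 2 h to the compound; controls received 0.1% DMSO alone. Cells were then sectioned, stained on copper grids with uranyl acetate and lead acetate for 10-15 min each, and examined by TEM for ultrastructural changes.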
# [27] = system: Leishmania donovani; experiment: Antileishmanial activity against Leishmania donovani MHOM/IN/1983/AG83 promastigotes assessed as induction of vacuolization at 2 ug/ml after 2 hrs by transmission electron microscopy; format: functional, organism-based; method in brief: as §4
# [28] = system: Leishmania donovani; experiment: Antileishmanial activity against Leishmania donovani MHOM/IN/1983/AG83 promastigotes assessed as induction of kinetoplast enlargement at 11.5 ug/ml after 2 hrs by transmission electron microscopy; format: functional, organism-based
# [29] = Down regulation of TNFalpha release Leishmania donovani MHOM/IN/1983/AG83 infected bacterial liposaccharide-stimulated golden Syrian hamster peritoneal macrophages; format: functional, cell-based; settings: Mesocricetus auratus; Macrophage
# [30] = system: Macrophage; experiment: Induction of nitric oxide production in Leishmania donovani MHOM/IN/1983/AG83 infected golden Syrian hamster peritoneal macrophages; format: functional, cell-based; settings: Mesocricetus auratus
# [31] = system: Leishmania donovani; experiment: Antileishmanial activity against Leishmania donovani MHOM/IN/1983/AG83 promastigotes infected BALB/c mouse assessed as spleen weight at 12.5 mg/kg, ip administered two times per week for 4 weeks; format: functional; settings: route intraperitoneal; method in brief: as §1
# [32] = system: Leishmania donovani; experiment: Antileishmanial activity against Leishmania donovani MHOM/IN/1983/AG83 amastigotes by Giemsa staining; format: functional, organism-based
# Method in brief: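 Peritoneal macrophages from thioglycolate-elicited exudate (~2×10^6/ml), adhered overnight on coverslips in RPMI-1640 + 10% FBS at 37 °C, 5% CO2. Infected 6 h with stationary-phase AG83 promastigotes (2×10^7/ml), washed, then exposed 24 h to 0.5, 1, 3, 5, 10 compound. Methanol-fixed, Giemsa-stained; amastigotes per 200 macrophages counted against untreated controls.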
# [33] = Toxicity against golden Syrian hamster peritoneal macrophages; format: cell-based, Mesocricetus auratus; settings: macrophage
structure (smiles),measurement,setting,value
Clc1ccc(OCOc2ccc(Cl)c3cccnc23)c2ncccc12,Activity,[1],98.49%
same,Activity,[2],175 mg
same,Activity,[3],Non-toxic
same,Activity,[4],Non-toxic
same,Activity,[5],Non-toxic
same,Activity,[6],inactive
same,inhibition at 5 µg/mL,[7],100%
same,inhibition at 50 µg/mL,[8],100%
same,MIC,[9],50 µg/mL
same,inhibition at 50 µg/mL,[10],100%
same,Activity,[11],inactive
same,MIC,[12],50 µg/mL
same,Activity,[13],inactive
same,inhibition at 25 µg/mL,[14],100%
same,MIC,[15],5 µg/mL
same,Activity,[16],inactive
same,Activity,[17],inactive
same,MIC,[18],50 µg/mL
same,Activity,[19],inactive
same,Activity,[20],inactive
same,MIC,[21],50 µg/mL
same,Activity,[22],inactive
same,inhibition at 50 µg/mL,[23],100%
same,MIC,[24],25 µg/mL
same,MIC,[25],10 µg/mL
same,Activity,[26],Active
same,Activity,[27],Active
same,Activity,[28],Active
same,Activity,[29],Active
same,Activity,[30],Active
same,Activity,[31],90 mg
same,IC50,[32],2.1 µg/mL
same,Activity,[33],> 80 µg/mL
